Data: ChEMBL document CHEMBL3414503, “Distinct novel quinazolinone exhibits selective inhibition in MGC-803 cancer cells by dictating mutant p53 function” (Eur J Med Chem, 2015)
Calls of active or inactive are those of the source. The rule behind the calls is not given here.

Experiments:
A-375 = test: Cytotoxicity against human A375 cells assessed as cell viability after 48 hrs by MTT assay; assay type: functional, cell-based; conditions: A-375, 48 h
Outline: (§1)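 Cells were trypsinized, seeded in 96-well plates at 2 × 10³ cells/well and grown for 24 h. Medium was then replaced with compound solutions (in DMSO, range from 0.1) for 48 h, and viability was read by MTT. Cancer lines were grown in RPMI 1640 + 10% FCS. IC50 from 3 independent experiments, each in triplicate.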

HepG2 = test: Cytotoxicity against human HepG2 cells assessed as cell viability after 48 hrs by MTT assay; assay type: functional, cell-based; conditions: HepG2, 48 h; outline: as §1
NCI-H460 = test: Cytotoxicity against human NCI-H460 cells assessed as cell viability after 48 hrs by MTT assay; assay type: functional, cell-based; conditions: NCI-H460, 48 h; outline: as §1
MGC-803 [1] = test: Cytotoxicity against human MGC803 cells assessed as cell viability after 48 hrs by MTT assay; assay type: functional, cell-based; conditions: MGC-803, 48 h; outline: as §1
MGC-803 [2] = test: Cell cycle arrest in human MGC803 cells assessed as accumulation at G0/G1 phase at 10 uM after 48 hrs by propidium iodide staining-based FACS analysis relative to control; assay type: functional
MGC-803 [3] = test: Cell cycle arrest in human MGC803 cells assessed as accumulation at S phase at 10 uM after 48 hrs by propidium iodide staining-based FACS analysis relative to control; assay type: functional
MGC-803 [4] = test: Cell cycle arrest in human MGC803 cells assessed as accumulation at S phase at 1 uM after 48 hrs by propidium iodide staining-based FACS analysis relative to control; assay type: functional
MGC-803 [5] = test: Cell cycle arrest in human MGC803 cells assessed as accumulation at G2/M phase at 1 uM after 48 hrs by propidium iodide staining-based FACS analysis relative to control; assay type: functional
MGC-803 [6] = test: Cell cycle arrest in human MGC803 cells assessed as accumulation at G0/G1 phase at 1 uM after 48 hrs by propidium iodide staining-based FACS analysis relative to control; assay type: functional
MGC-803 [7] = test: Cell cycle arrest in human MGC803 cells assessed as accumulation at G2/M phase at 10 uM after 48 hrs by propidium iodide staining-based FACS analysis relative to control; assay type: functional
MGC-803 [8] = test: Cell cycle arrest in human MGC803 cells assessed as accumulation at sub G1 phase at 1 uM after 48 hrs by propidium iodide staining-based FACS analysis relative to control; assay type: functional
MGC-803 [9] = test: Cell cycle arrest in human MGC803 cells assessed as accumulation at sub G1 phase at 10 uM after 48 hrs by propidium iodide staining-based FACS analysis relative to control; assay type: functional
[10] = tested on: Cellular tumor antigen p53 (Homo sapiens), P04637 [UNDEFINED MUTATION]; test: Inhibition of P53 mutant phosphorylation at s392 in human MGC803 cells at 1 to 10 uM after 24 hrs by Western blot analysis; assay type: cell-based; conditions: MGC-803
Outline: (§2)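 MGC-803 cells, 3 × 10⁵ per well of a 6-well plate, exposed to compound for 24 h. Cells were washed in ice-cold PBS and lysed in sample buffer, then run on SDS-PAGE and transferred to nitrocellulose. Blots were probed with primary antibodies and […] anti-rabbit IgG and developed by ECL.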

[11] = tested on: Cellular tumor antigen p53 (Homo sapiens), P04637 [UNDEFINED MUTATION]; test: Inhibition of P53 mutant acetylation at k373 in human MGC803 cells at 1 to 10 uM after 24 hrs by Western blot analysis; assay type: cell-based; conditions: MGC-803; outline: as §2
MGC-803 [12] = test: Cytotoxicity against human MGC803 cells assessed as cell viability at 1 to 10 uM after 48 hrs by MTT assay; assay type: functional, cell-based

Cellular tumor antigen p53 (Homo sapiens), P04637 [UNDEFINED MUTATION], sequence (P04637 whole entry, looked up, stated change not applied): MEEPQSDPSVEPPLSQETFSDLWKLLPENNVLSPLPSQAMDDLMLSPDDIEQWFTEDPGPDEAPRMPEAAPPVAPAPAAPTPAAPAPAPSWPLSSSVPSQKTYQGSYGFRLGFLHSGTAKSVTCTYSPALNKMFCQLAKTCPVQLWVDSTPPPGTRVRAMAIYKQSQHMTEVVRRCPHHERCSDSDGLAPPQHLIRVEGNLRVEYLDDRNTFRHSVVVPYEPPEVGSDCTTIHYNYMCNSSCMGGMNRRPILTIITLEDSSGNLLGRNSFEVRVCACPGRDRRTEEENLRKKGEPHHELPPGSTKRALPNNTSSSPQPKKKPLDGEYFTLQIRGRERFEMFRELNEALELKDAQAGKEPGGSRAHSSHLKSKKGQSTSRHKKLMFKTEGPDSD

Row | SMILES | IC50 (A-375) [µM] | IC50 (HepG2) [µM] | IC50 (NCI-H460) [µM] | IC50 (MGC-803 [1]) [µM] | further results
1 | CCCCn1c(/C=C/c2ccc(F)cc2)nc2ccccc2c1=O | > 20 | > 20 | > 20 | > 20 | 
2 | CN(C)CCn1c(/C=C/c2ccc(Cl)cc2Cl)nc2ccccc2c1=O | > 20 | > 20 | > 20 | > 20 | 
3 | CCCCn1c(/C=C/c2ccc(OC)c(OC)c2)nc2ccccc2c1=O | > 20 | > 20 | > 20 | > 20 | 
4 | CN(C)CCCn1c(/C=C/c2ccccc2Br)nc2ccccc2c1=O | 8.41 | 5.06 | 6.54 | 14.6 | 
5 | COc1cc2nc(/C=C/c3ccc4c(c3)OCO4)n(CCCN(C)C)c(=O)c2cc1OC | > 20 |  |  |  | 
6 | CN(C)CCn1c(/C=C/c2ccccc2Br)nc2ccccc2c1=O | > 20 | > 20 | > 20 | > 20 | 
7 | CN(C)CCCn1c(/C=C/c2ccc(Cl)cc2)nc2ccccc2c1=O | > 20 | > 20 | > 20 | > 20 | 
8 | COc1cc2nc(/C=C/c3ccccc3Br)n(CCCN(C)C)c(=O)c2cc1OC | > 20 |  |  |  | 
9 | COc1ccc(/C=C/c2nc3ccccc3c(=O)n2CCN(C)C)cc1OC | > 20 | > 20 | > 20 | > 20 | 
10 | CN(C)CCn1c(/C=C/c2ccc([N+](=O)[O-])cc2)nc2ccccc2c1=O | > 20 | > 20 | > 20 | > 20 | 
11 | CCCCn1c(/C=C/c2ccc(Cl)cc2Cl)nc2ccccc2c1=O | > 20 | > 20 | > 20 | > 20 | 
12 | CN(C)CCCn1c(/C=C/c2cccc(O)c2)nc2cc(Cl)ccc2c1=O | > 20 | > 20 | 10.5 | > 20 | 
13 | COc1ccc(/C=C/c2nc3cc(OC)c(OC)cc3c(=O)n2CCCN(C)C)cc1OC | > 20 |  |  |  | 
14 | CN(C)CCCn1c(/C=C/c2ccc(Cl)cc2)nc2cc(Cl)ccc2c1=O | 14.1 | 6.43 | 7.72 | 6.88 | 
15 | CN(C)CCn1c(/C=C/c2cccc([N+](=O)[O-])c2)nc2ccccc2c1=O | > 20 | > 20 | > 20 | > 20 | 
16 | CN(C)CCCn1c(/C=C/c2cccc([N+](=O)[O-])c2)nc2cc(Cl)ccc2c1=O | 14 | 6.13 | 5.83 | 4.14 | 
17 | CN(C)CCn1c(/C=C/c2ccc(Cl)cc2)nc2ccccc2c1=O | > 20 | > 20 | > 20 | > 20 | 
18 | COc1ccc(/C=C/c2nc3cc(Cl)ccc3c(=O)n2CCCN(C)C)cc1OC | > 20 | > 20 | > 20 | > 20 | 
19 | CN(C)CCCn1c(/C=C/c2ccc(F)cc2)nc2ccccc2c1=O | > 20 | > 20 | > 20 | > 20 | 
20 | CCCCn1c(/C=C/c2ccc(Cl)cc2)nc2ccccc2c1=O | > 20 | > 20 | > 20 | > 20 | 

Row | SMILES | IC50 (A-375) [µM] | IC50 (HepG2) [µM] | IC50 (NCI-H460) [µM] | IC50 (MGC-803 [1]) [µM] | further results
21 | CN(C)CCCn1c(/C=C/c2cccc(O)c2)nc2ccccc2c1=O | > 20 | 6.1 | > 20 | > 20 | 
22 | CCCCn1c(/C=C/c2ccc([N+](=O)[O-])cc2)nc2ccccc2c1=O | > 20 | > 20 | > 20 | > 20 | 
23 | CN(C)CCCn1c(/C=C/c2ccc3c(c2)OCO3)nc2cc(Cl)ccc2c1=O | > 20 | > 20 | > 20 | > 20 | 
24 | CN(C)CCCn1c(/C=C/c2ccc(F)cc2)nc2cc(Cl)ccc2c1=O | > 20 | > 20 | > 20 | > 20 | 
25 | CN(C)CCCn1c(/C=C/c2ccccc2Br)nc2cc(Cl)ccc2c1=O | 13.1 | 8.1 | 7.49 | 12.6 | 
26 | CCCCn1c(/C=C/c2ccccc2Br)nc2ccccc2c1=O | > 20 | > 20 | > 20 | > 20 | 
27 | COc1cc2nc(/C=C/c3cccc([N+](=O)[O-])c3)n(CCCN(C)C)c(=O)c2cc1OC | > 20 |  |  |  | 
28 | CN(C)CCCn1c(/C=C/c2ccc(Cl)cc2Cl)nc2cc(Cl)ccc2c1=O | 12.9 | 8.58 | 13.3 | 5.75 | 
29 | COc1cc2nc(/C=C/c3ccc(Cl)cc3Cl)n(CCCN(C)C)c(=O)c2cc1OC | 12.7 | 6.45 | 6.37 | 5.92 | 
30 | CCCCn1c(/C=C/c2cccc([N+](=O)[O-])c2)nc2ccccc2c1=O | > 20 | > 20 | > 20 | > 20 | 
31 | COc1cc2nc(/C=C/c3cccc(O)c3)n(CCCN(C)C)c(=O)c2cc1OC | > 20 |  |  |  | 
32 | CN(C)CCCn1c(/C=C/c2ccc([N+](=O)[O-])cc2)nc2cc(Cl)ccc2c1=O | 10.3 | 7.41 | 5.55 | 8.28 | 
33 | CCCCn1c(/C=C/c2cccc(O)c2)nc2ccccc2c1=O | > 20 | > 20 | > 20 | > 20 | 
34 | CN(C)CCCn1c(/C=C/c2ccc(Cl)cc2Cl)nc2ccccc2c1=O | 7.15 | 4.2 | 5.86 | 3.89 | Activity (MGC-803 [2]): 34.55%; Activity (MGC-803 [3]): 20.64%; Activity (MGC-803 [4]): 29.35%; Activity (MGC-803 [5]): 11.4%; Activity (MGC-803 [6]): 54.16%; Activity (MGC-803 [7]): 12.83%; Activity (MGC-803 [8]): 5.09%; Activity (MGC-803 [9]): 31.98%
35 | CN(C)CCn1c(/C=C/c2ccc(F)cc2)nc2ccccc2c1=O | > 20 | > 20 | > 20 | > 20 | 
36 | CN(C)CCn1c(/C=C/c2ccc3c(c2)OCO3)nc2ccccc2c1=O | > 20 | > 20 | > 20 | > 20 | 
37 | CN(C)CCn1c(/C=C/c2cccc(O)c2)nc2ccccc2c1=O | > 20 | > 20 | > 20 | > 20 | 
38 | COc1cc2nc(/C=C/c3ccc([N+](=O)[O-])cc3)n(CCCN(C)C)c(=O)c2cc1OC | > 20 |  |  |  | 
39 | CCCCn1c(/C=C/c2ccc3c(c2)OCO3)nc2ccccc2c1=O | > 20 | > 20 | > 20 | > 20 | 
40 | COc1cc2nc(/C=C/c3ccc(F)cc3)n(CCCN(C)C)c(=O)c2cc1OC |  | > 20 | > 20 | > 20 | inhibition [10]: inactive; inhibition [11]: inactive; Activity (MGC-803 [12]): inactive
